Test results published in ChEMBL document CHEMBL4004813, “Oscarellin, an Anthranilic Acid Derivative from a Philippine Sponge, Oscarella stillans, as an Inhibitor of Inflammatory Cytokines in Macrophages” (J Nat Prod, 2017).
Active and inactive are the calls of the source. No cut-off for these calls is given here.

Assays:
Mus musculus = species: Mus musculus; test: Inhibition of LPS-induced JNK phosphorylation in mouse RAW264.7 cells up to 10 ug/ml preincubated for 2 hrs followed by LPS stimulation for 15 mins by Western blot method; assay type: cell-based
In short: (§1)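 RAW 264.7 cells were preincubated 2 h at 0.1, 1 or 10 μg/mL, then exposed to LPS 1 μg/mL for 15 min. Lysates were resolved on 8% SDS-PAGE, transferred to PVDF and probed for the phosphorylated MAP kinases. Detection was by ECL, with membranes reprobed for β-actin as loading control.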

RAW264.7 [1] = test: Anti-inflammatory activity in mouse RAW264.7 cells transfected with ATF-3 shRNA assessed as reduction in LPS-induced IL-6 production at 10 ug/ml preincubated for 2 hrs followed by LPS stimulation for 24 hrs by ELISA; assay type: functional, cell-based
In short: (§2)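 Cells received compound at 10 μg/mL for 2 h, then LPS 1 μg/mL for 24 h. TNF-α and IL-6 in the medium were measured by ELISA and compared with control shRNA cells.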

RAW264.7 [2] = test: Anti-inflammatory activity in mouse RAW264.7 cells assessed as reduction in LPS-induced IL-6 production preincubated for 2 hrs followed by LPS stimulation for 24 hrs by ELISA; assay type: functional, cell-based
In short: (§3)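 RAW 264.7 cells (DMEM, 10% heat-inactivated FBS, 37 °C, 5% CO2) pretreated 2 h with compound at 0.1, 1 or 10 μg/mL, then LPS 1 μg/mL for 24 h. TNF-α and IL-6 in the supernatant measured by sandwich ELISA. Dexamethasone 10 and 20 μM served as reference. Means ± SEM of quintuplicate replicates, one representative experiment.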

[3] = biological target: Proto-oncogene c-Fos (Mus musculus) (UniProt P01101); test: Inhibition of LPS-induced nuclear translocation of AP-1 c-Fos component in mouse RAW264.7 cells up to 10 ug/ml preincubated for 2 hrs followed by LPS stimulation for 4 hrs by Western blot method
Homo sapiens = species: Homo sapiens; test: Inhibition of NF-kB (unknown origin) activation expressed in LPS-stimulated mouse RAW264.7 cells up to 10 ug/ml preincubated for 2 hrs followed by LPS stimulation for 4 hrs by luciferase reporter gene assay; assay type: cell-based
In short: (§4)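 Cells were plated at 5 × 10^5/mL and transiently cotransfected by lipofection with pGL3-NF-κB-Luc or pGL2-AP-1-Luc plus a normalization plasmid. After 24 h they were pretreated 2 h with the compound (0.1, 1, 10 μg/mL for NF-κB), then given LPS 1 μg/mL for 4 h. Cells were washed in cold PBS, and luciferase was read in the lysates.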

[4] = biological target: Mitogen-activated protein kinase 1 and 3 (ERK2 and ERK1) (Mus musculus) (UniProt P63085+Q63844); test: Inhibition of LPS-induced ERK1/2 phosphorylation in mouse RAW264.7 cells up to 10 ug/ml preincubated for 2 hrs followed by LPS stimulation for 15 mins by Western blot method; assay type: cell-based; in short: as §1
[5] = biological target: Transcription factor Jun (Mus musculus) (UniProt P05627); test: Inhibition of LPS-induced nuclear translocation of AP-1 c-Jun component in mouse RAW264.7 cells up to 10 ug/ml preincubated for 2 hrs followed by LPS stimulation for 4 hrs by Western blot method; assay type: cell-based
In short: (§5)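 Pretreatment was 2 h (0.1, 1, 10 μg/mL), then LPS 1 μg/mL for 4 h. Cytosolic extracts came from a 1500g, 10 min, 4 °C spin and nuclear fractions from 13000g, 10 min, 4 °C. p65, c-Jun and c-Fos were detected by Western blot (8% SDS-PAGE, PVDF, ECL), with β-actin as reprobe control.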

[6] = biological target: T1, NF-kappa-B inhibitor alpha (Mus musculus) (UniProt Q9Z1E3); test: Inhibition of LPS-induced degradation of IkappaB-alpha in mouse RAW264.7 cells at 10 ug/ml preincubated for 2 hrs followed by LPS stimulation up to 45 mins by Western blot method; assay type: cell-based
T1 sequence (whole entry): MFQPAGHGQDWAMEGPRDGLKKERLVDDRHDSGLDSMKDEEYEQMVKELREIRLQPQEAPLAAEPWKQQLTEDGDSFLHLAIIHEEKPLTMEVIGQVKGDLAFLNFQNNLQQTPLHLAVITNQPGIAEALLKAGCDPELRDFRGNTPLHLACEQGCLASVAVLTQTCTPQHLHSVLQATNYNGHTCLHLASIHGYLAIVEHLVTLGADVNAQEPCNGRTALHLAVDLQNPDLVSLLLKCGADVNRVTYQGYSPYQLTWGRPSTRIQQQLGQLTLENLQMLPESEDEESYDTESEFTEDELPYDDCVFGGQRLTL
In short: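 Cells were pretreated 2 h with 10 μg/mL, then given LPS 1 μg/mL for varying times. IκBα was detected in lysates by Western blot with ECL, using β-actin as internal control. Results are representative of three experiments.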

RAW264.7 [7] = test: Anti-inflammatory activity in mouse RAW264.7 cells assessed as reduction in LPS-induced NO production up to 10 ug/ml preincubated for 2 hrs followed by LPS stimulation for 24 hrs by Griess assay; assay type: functional, cell-based
In short: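 RAW 264.7 cells were pretreated 2 h with 0.1–10 μg/mL, then given LPS 1 μg/mL for 24 h. Supernatant was mixed 1:1 with Griess reagent (sulfanilamide in 5% phosphoric acid plus α-naphthylamide) for 15 min at room temperature, and A550 was read. Nitrite served as the NO index. Dexamethasone 10 and 20 μM was the reference. Quintuplicates, mean ± SEM.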

RAW264.7 [8] = test: Anti-inflammatory activity in mouse RAW264.7 cells transfected with ATF-3 shRNA assessed as reduction in LPS-induced TNFalpha production at 10 ug/ml preincubated for 2 hrs followed by LPS stimulation for 24 hrs by ELISA; assay type: functional, cell-based; in short: as §2
RAW264.7 [9] = test: Cytotoxicity against mouse RAW264.7 cells assessed as reduction in cell viability up to 100 ug/ml after 24 hrs by MTT assay; assay type: cell-based; conditions: raw264.7, 24 h
In short: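 RAW 264.7 cells were seeded at 5 × 10^4 per well and exposed 24 h to 0.1, 1, 10, 50 and 100 μg/mL. MTT was then added in full DMEM for 4 h, formazan was dissolved in DMSO, and OD was read at 550 nm.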

[10] = biological target: Transcription factor p65 (Mus musculus) (UniProt Q04207); test: Inhibition of p65 nuclear translocation in LPS-stimulated mouse RAW264.7 cells preincubated for 2 hrs followed by LPS stimulation for 4 hrs by Western blot method; in short: as §5
[11] = biological target: Transcription factor Jun (Homo sapiens) (UniProt P05412); test: Inhibition of AP-1 (unknown origin) activation expressed in LPS-stimulated mouse RAW264.7 cells preincubated for 2 hrs followed by LPS stimulation for 4 hrs by luciferase reporter gene assay; assay type: cell-based; in short: as §4
RAW264.7 [12] = test: Induction of LPS-induced ATF-3 expression in mouse RAW264.7 cells preincubated for 2 hrs followed by LPS stimulation for 4 hrs by Western blot method; assay type: functional, cell-based
In short: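 Cells were pretreated 2 h (0.1–10 μg/mL), then stimulated with LPS 1 μg/mL for 4 h. ATF-3 was detected by Western blot (8% SDS-PAGE, PVDF, ECL) and quantified by densitometry, normalized to β-actin, in arbitrary units. Blots are representative of three experiments.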

RAW264.7 [13] = test: Anti-inflammatory activity in mouse RAW264.7 cells assessed as reduction in LPS-induced TNFalpha production preincubated for 2 hrs followed by LPS stimulation for 24 hrs by ELISA; assay type: functional, cell-based; in short: as §3
[14] = biological target: MAP kinase p38 (Mus musculus) (UniProt P47811+O08911+Q9WUI1+Q9Z1B7); test: Inhibition of LPS-induced MAPK p38 phosphorylation in mouse RAW264.7 cells up to 10 ug/ml preincubated for 2 hrs followed by LPS stimulation for 15 mins by Western blot method; assay type: cell-based; in short: as §1

Chain of Proto-oncogene c-Fos (Mus musculus) (P01101 whole entry, looked up): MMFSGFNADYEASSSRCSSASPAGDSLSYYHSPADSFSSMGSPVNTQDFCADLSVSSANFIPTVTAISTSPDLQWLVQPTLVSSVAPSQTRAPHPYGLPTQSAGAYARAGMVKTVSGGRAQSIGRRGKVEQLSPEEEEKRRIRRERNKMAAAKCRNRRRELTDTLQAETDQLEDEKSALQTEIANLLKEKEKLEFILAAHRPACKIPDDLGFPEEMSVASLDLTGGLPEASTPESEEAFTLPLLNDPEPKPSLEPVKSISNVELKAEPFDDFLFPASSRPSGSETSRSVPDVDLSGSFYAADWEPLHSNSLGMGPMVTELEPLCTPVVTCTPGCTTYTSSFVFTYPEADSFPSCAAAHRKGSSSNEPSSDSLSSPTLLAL
Chain of Mitogen-activated protein kinase 1 and 3 (ERK2 and ERK1) (Mus musculus) (P63085 whole entry, looked up): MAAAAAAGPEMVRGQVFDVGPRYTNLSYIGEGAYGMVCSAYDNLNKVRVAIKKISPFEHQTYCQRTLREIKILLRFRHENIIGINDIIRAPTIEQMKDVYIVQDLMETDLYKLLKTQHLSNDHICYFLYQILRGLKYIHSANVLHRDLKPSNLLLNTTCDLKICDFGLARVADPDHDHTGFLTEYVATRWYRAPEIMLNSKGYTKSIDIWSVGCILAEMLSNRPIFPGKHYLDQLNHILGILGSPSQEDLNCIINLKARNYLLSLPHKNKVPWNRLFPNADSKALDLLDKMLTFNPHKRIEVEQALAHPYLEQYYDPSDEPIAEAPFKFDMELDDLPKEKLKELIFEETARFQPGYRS
Chain of Mitogen-activated protein kinase 1 and 3 (ERK2 and ERK1) (Mus musculus) (Q63844 whole entry, looked up): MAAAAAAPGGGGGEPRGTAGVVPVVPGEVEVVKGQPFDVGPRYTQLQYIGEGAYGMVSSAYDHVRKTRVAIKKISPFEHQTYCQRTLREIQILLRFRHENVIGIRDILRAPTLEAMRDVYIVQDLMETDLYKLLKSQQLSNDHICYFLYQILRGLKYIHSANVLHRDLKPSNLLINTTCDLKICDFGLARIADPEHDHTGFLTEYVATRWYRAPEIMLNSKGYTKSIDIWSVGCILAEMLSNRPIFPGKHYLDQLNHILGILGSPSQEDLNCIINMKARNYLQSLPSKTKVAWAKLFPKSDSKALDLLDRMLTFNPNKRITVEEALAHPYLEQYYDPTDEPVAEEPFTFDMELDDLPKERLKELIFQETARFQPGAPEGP
Chain of Transcription factor Jun (Homo sapiens) (P05412 whole entry): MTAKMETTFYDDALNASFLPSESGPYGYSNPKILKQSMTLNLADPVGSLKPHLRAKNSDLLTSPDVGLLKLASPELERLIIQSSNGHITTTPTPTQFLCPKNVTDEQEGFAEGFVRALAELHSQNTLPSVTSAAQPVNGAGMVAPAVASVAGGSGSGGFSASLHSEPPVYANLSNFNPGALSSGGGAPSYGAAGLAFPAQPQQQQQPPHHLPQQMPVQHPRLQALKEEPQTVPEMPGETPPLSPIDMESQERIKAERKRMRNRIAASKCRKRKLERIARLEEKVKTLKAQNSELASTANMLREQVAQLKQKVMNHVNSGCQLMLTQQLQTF
Chain of Transcription factor p65 (Mus musculus) (Q04207 whole entry): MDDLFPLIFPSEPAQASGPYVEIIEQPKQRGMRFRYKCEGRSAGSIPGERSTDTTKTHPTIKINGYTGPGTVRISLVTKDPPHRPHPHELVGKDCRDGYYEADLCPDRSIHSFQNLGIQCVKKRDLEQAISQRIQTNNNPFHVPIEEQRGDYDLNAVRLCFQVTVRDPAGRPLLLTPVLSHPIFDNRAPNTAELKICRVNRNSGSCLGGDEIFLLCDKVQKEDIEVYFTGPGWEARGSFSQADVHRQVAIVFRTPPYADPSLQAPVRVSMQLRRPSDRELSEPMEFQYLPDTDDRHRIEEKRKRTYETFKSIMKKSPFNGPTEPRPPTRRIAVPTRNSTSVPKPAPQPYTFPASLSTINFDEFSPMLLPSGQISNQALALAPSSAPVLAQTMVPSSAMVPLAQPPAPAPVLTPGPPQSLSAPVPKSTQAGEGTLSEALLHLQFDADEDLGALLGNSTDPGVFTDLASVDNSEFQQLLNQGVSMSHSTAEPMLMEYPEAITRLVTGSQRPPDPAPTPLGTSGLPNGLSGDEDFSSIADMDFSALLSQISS
Chain of Transcription factor Jun (Mus musculus) (P05627 whole entry): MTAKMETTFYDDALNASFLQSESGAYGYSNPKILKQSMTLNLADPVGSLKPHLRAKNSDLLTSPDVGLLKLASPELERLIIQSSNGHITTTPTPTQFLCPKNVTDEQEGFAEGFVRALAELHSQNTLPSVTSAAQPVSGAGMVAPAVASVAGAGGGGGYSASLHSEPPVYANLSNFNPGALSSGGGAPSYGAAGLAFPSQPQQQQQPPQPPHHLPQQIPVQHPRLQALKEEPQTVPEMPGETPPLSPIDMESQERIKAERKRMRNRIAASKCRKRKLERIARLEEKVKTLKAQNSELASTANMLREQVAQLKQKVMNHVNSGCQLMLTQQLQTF

- inhibition [3]: Active
- inhibition [4]: Active
- inhibition [5]: Active
- inhibition [6]: Active
- inhibition [10]: Dose-dependent effect
- inhibition [11]: Dose-dependent effect
- inhibition [14]: inactive
Structure (SMILES): NCCCOc1cccc(C(=O)O)c1N
- inhibition (Mus musculus): Active
- Activity (RAW264.7 [1]): inactive
- Activity (RAW264.7 [2]): Dose-dependent effect
- inhibition (Homo sapiens): Active
- Activity (RAW264.7 [7]): inactive
- Activity (RAW264.7 [8]): inactive
- Activity (RAW264.7 [9]): Non-Toxic
- Activity (RAW264.7 [12]): Active
- Activity (RAW264.7 [13]): Dose-dependent effect
